# Pf gametocyte: P. falciparum stage V gametocyte viability inhibition | P. falciparum stage V gametocytes, ATP luminescence, 24 h | inhibition, % at 10.9 µM | 150,000 compounds, 0.065% hits | AID 743093;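 active = inhibition above the mean plus 3 SD of compounds within the control limits, set per campaign, cut at about 38% in these data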;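 also: 0% = DMSO wells and 100% = medium only without gametocytes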
# ROMK primary: modulates human ROMK potassium channel activity; P48048; Tet-inducible ROMK, thallium flux fluorescence; actives lie on both sides; B-score at 10 µM; 130,000 compounds, 2% hits; AID 1918;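 active = signal ratio slope over the read window, or its plate-corrected B-score, at least 3 SD from the plate mean, either direction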;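 also: B-score of the F/F0 ratio slope over 7 to 12 s after thallium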
# Target sequence (P48048 whole entry, looked up): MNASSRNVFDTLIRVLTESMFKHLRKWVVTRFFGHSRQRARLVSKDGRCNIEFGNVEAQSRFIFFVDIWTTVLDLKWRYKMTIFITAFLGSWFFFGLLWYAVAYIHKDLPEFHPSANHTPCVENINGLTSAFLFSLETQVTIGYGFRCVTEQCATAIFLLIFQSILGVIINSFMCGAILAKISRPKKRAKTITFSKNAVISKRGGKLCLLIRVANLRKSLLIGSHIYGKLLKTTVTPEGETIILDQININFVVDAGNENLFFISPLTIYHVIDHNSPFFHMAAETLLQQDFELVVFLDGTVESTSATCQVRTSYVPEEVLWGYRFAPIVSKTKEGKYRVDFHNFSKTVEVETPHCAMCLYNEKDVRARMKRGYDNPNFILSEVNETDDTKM
# Biofilm kill mix: mixture kills Candida albicans biofilm cells; 120,000 compounds, 0.02% hits; inhibition, % at 7.6 µM; C. albicans biofilm persisters + clotrimazole, fluorescence viability; primary screen in compound mixtures of four per well;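 also: compounds exposed to preformed 24 h biofilms for 48 h; 0% = untreated biofilm control and 100% = clotrimazole plus chlorhexidine kill blank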
#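 Probe or stimulus – Clotrimazole 50 µg/mL co-treatment · System – C. albicans biofilms · Schedule – 24 h biofilm formation, then 48 h compound exposure, 37 °C · Evaluation – percent inhibition of biofilm viability · Technique – 2-h Alamar Blue fluorescence, 535/590 nm excitation/emission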
# ROMK retest: retested hit modulating human ROMK potassium channel; shares compounds with ROMK primary; ROMK thallium flux, fluorescence ratio; stronger effect = lower value; normalized thallium flux (F/F0 slope) at 10 µM; 3,000 compounds, 54% hits; AID 1917;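 active = Flux at 10 µM at least 3 SD below or above vehicle control mean in one or both replicates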
# Numbers without * were called inactive; / = not tested or not shown. Many of the other results were omitted from the sample, so hits are more common in it than they were.
SMILES,Pf gametocyte,ROMK primary,Biofilm kill mix,ROMK retest
O=C(c1ccc(Cl)cc1)C1CCCN(Cc2cccc3cnccc23)C1 (centres undefined),-11,-0.33,0,/
CC(C)(O)[C@H]1O[C@H]2CC[C@@]3(C)[C@@](O)(CC[C@H]4Cc5c([nH]c6ccccc56)[C@@]43C)C2=CC1=O,/,0.27,3,/
NC1C2CN3CCN(C2)CC1(c1ccccc1)C3 (centres undefined),-3,/,11,/
Cc1ccc2c(c1)C1CN(C)CCC1N2C(=O)/C=C/c1ccc2c(c1)OCO2 (centres undefined),-24,-0.43,12,/
O=c1c(C=NCc2cccs2)c(O)n(C2CCCCC2)c(=O)n1C1CCCCC1,9,-1,/,/
CN=C(SCc1cc2c(cc1Cl)OCO2)c1c(O)n(C)c(=O)n(C)c1=O,/,-0.32,/,/
O=c1c(C=NCCN2CCNCC2)c(O)n(C2CCCCC2)c(=O)n1C1CCCCC1,/,-3.7*,/,0.075
Cc1cc(NCCN)nc2ccccc12,5,-0.42,/,/
COc1cc(N2CCOCC2)ccc1/C=C1\C(=O)NC(=O)N(C2CCCCC2)C1=O,/,-2.5*,14,0.072
CC(=NCc1ccc(F)cc1)c1c(O)n(C)c(=O)n(C)c1=O,-16,/,/,/
COc1cc2c(cc1OC)-c1c(OC)c(OC)c(OC)c3ccnc(c13)C2=O,/,-4.8*,15,0.048*
Cc1ccsc1CNCCc1ccccc1F,-1,/,/,/
CCOc1ccc(-n2c(-c3ccoc3)nc3ccccc3c2=O)cc1,14,1.7,/,/
CCOC(=O)C(NC(C)=O)C(OC(C)=O)c1cccc(N(CCCl)CCCl)c1 (centres undefined),/,/,13,/
CCN1C(=O)NC(=O)/C(=C\c2ccc(N3CCOCC3)cc2OC)C1=O,/,0.46,/,/
CC(C)CCCn1c(O)c(/C=C2/C=CC=N2)c(=O)[nH]c1=O,-4,/,16,/
COc1cccc(NC(=O)N2CCC3(CC2)OCCO3)c1,/,/,26,/
COc1cc(CC2(CCc3ccncc3)C(=O)NC(=O)NC2=O)cc(OC)c1OC,-4,0.73,13,/
CCCCCc1nc2c(c(=O)c3ccccc3n2C)c(=O)n1C1CCCCCC1,11,/,15,0.053*
Cc1ccc2c(c1)C1CN(C)CCC1N2C(=O)/C(C#N)=C/c1ccc2c(c1)OCO2 (centres undefined),9,-3.1*,5,0.053*
CCOc1ccc(-c2c(C)n(-c3ccc(OCC)cc3)c3[n+]2CCCCC3)cc1,0,/,13,0.043*
